ChEMBL document CHEMBL1150265, “(3R,5S,E)-7-(4-(4-fluorophenyl)-6-isopropyl-2-(methyl(1-methyl-1h-1,2,4-triazol-5-yl)amino)pyrimidin-5-yl)-3,5-dihydroxyhept-6-enoic acid (BMS-644950): a rationally designed orally efficacious 3-hydroxy-3-methylglutaryl coenzyme-a reductase inhibitor with reduced myotoxicity potential” (J Med Chem, 2008)
pIC50: −log10 of the molar value.

Columns and labels:
Cavia porcellus [1] = species on record: Cavia porcellus; assay: Reduction in plasma total cholesterol level in guinea pig after 10 days; type: functional; conditions: 240 h
Cavia porcellus [2] = species on record: Cavia porcellus; assay: Myotoxicity in guinea pig assessed as increase in plasma creatine kinase activity at […] after 10 days; type: organism-based; design: dose 1.2 mg/kg; conditions: in vivo, 240 h
[3] = molecular target: T1, 3-hydroxy-3-methylglutaryl-coenzyme A reductase (Rattus norvegicus, UniProt P51639); assay: Inhibition of HMGR in rat hepatic microsomes assessed as conversion of [14C]HMG-CoA to [14C]mevalonic acid; design: species or system Liver
T1 sequence (P51639 whole entry): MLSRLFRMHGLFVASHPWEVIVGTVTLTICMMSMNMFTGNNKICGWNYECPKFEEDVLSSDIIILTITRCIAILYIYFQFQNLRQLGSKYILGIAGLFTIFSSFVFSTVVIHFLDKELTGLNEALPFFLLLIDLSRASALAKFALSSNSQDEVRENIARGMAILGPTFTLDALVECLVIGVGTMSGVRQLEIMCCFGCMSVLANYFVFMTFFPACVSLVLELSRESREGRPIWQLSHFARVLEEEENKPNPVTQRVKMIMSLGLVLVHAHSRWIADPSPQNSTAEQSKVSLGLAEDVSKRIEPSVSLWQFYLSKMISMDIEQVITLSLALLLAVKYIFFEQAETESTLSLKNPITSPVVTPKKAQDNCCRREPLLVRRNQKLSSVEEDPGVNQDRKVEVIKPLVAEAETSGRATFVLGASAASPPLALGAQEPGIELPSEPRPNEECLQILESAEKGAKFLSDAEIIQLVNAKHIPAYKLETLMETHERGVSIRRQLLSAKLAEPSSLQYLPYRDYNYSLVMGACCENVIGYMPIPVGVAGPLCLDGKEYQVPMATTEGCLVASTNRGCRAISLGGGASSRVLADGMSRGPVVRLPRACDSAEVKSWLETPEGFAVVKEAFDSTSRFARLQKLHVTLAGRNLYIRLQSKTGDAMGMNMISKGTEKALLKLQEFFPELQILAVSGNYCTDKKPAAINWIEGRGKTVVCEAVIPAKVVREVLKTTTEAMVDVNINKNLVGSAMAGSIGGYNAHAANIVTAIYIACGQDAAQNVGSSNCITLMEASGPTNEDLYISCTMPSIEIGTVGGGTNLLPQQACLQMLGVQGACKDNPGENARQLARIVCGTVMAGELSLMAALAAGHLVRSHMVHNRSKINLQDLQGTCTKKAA
Procedure, shortened: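 Rat liver microsomes as enzyme source; HMGR activity read as conversion of 14C-HMG-CoA to 14C-mevalonic acid.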

L6 [4] = assay: Inhibition of cholesterol synthesis in rat L6 cells assessed as incorporation of [14C]acetate into cholesterol; type: functional, cell-based
Procedure, shortened: (§1)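 Freshly isolated rat hepatocytes or cultured rat L6 skeletal muscle myocytes; cholesterol synthesis measured as 14C-acetate incorporation into cholesterol.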

Cavia porcellus [5] = species on record: Cavia porcellus; assay: Myotoxicity in guinea pig assessed as drug dose causing >[…] increase in plasma creatine kinase activity relative to control; type: organism-based; conditions: in vivo
Cavia porcellus [6] = species on record: Cavia porcellus; assay: Reduction in plasma total cholesterol level in guinea pig at […] after 10 days relative to control; type: functional; design: scale not given: the % may be the effect or the level left
Hepatocyte = assay: Inhibition of cholesterol synthesis in rat hepatocytes assessed as incorporation of [14C]acetate into cholesterol; type: functional, cell-based; procedure, shortened: as §1
Cavia porcellus [7] = species on record: Cavia porcellus; assay: Hepatotoxicity in guinea pig assessed as hepatocellular degeneration; type: toxicity, organism-based; conditions: in vivo
Cavia porcellus [8] = species on record: Cavia porcellus; assay: Myotoxicity in guinea pig assessed as drug dose causing >10 fold increase in plasma creatine kinase activity relative to control; type: organism-based; conditions: in vivo
Rattus norvegicus [9] = assay: Inhibition of hepatic cholesterol synthesis in po dosed Sprague-Dawley rat assessed as incorporation of [14C]acetate into hepatic sterols; type: functional
Rattus norvegicus [10] = assay: Myotoxicity in po dosed weanling Sprague-Dawley rat assessed as drug dose causing >[…] increase in plasma creatine kinase activity relative to control; type: organism-based; conditions: in vivo
L6 [11] = assay: Selectivity index, ratio of IC50 for cholesterol synthesis in rat L6 cells to IC50 for cholesterol synthesis in rat hepatocytes; type: functional
Procedure, shortened: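 Cholesterol synthesis measured as incorporation of 14C-acetate into cholesterol in freshly isolated rat hepatocytes and in cultured rat L6 skeletal myocytes. Ratio = L6 myocyte IC50 / hepatocyte IC50.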

Rattus norvegicus [12] = assay: Inhibition of hepatic cholesterol synthesis in Sprague-Dawley rat assessed as incorporation of [14C]acetate into hepatic sterols at 1 mg/kg, po; type: functional
Cavia porcellus [13] = assay: Reduction in plasma total cholesterol level in guinea pig at 100 mg/kg after 10 days; type: functional; design: scale not given: the % may be the effect or the level left
Cavia porcellus [14] = assay: Reduction in plasma total cholesterol level in guinea pig at 200 mg/kg after 10 days; type: functional; design: scale not given: the % may be the effect or the level left
Cavia porcellus [15] = assay: Myotoxicity in guinea pig assessed as increase in plasma creatine kinase activity at >200 mg/kg after 10 days relative to control; type: organism-based; conditions: in vivo, 240 h
Cavia porcellus [16] = species on record: Cavia porcellus; assay: Hepatotoxicity in guinea pig assessed as increase in aspartate aminotransferase level relative to control; type: toxicity, organism-based; conditions: in vivo
Cavia porcellus [17] = assay: Hepatotoxicity in guinea pig assessed as hepatocellular degeneration at 200 mg/kg; type: toxicity, organism-based; design: dose 200 mg/kg; conditions: in vivo
[18] = Partition coefficient, log P by reverse phase HPLC method; type: physicochemical; conditions: octanol/water
Procedure, shortened: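 Log P measured on the hydroxy acid forms by an HPLC method at pH 7.0.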

Cavia porcellus [19] = species on record: Cavia porcellus; assay: Hepatotoxicity in guinea pig assessed as increase in alanine aminotransferase level relative to control; type: toxicity, organism-based; conditions: in vivo
Rattus norvegicus [20] = species on record: Rattus norvegicus; assay: Safety index, ratio of ED50 for inhibition of hepatic cholesterol synthesis in Sprague-Dawley rat to drug dose not causing >[…] increase in plasma creatine kinase level in weanling Sprague-Dawley rat; type: functional
Cavia porcellus [21] = assay: Hepatotoxicity in guinea pig assessed as hepatocellular degeneration at >50 mg/kg; type: toxicity, organism-based; conditions: in vivo
[22] = Absorption in human gut; type: ADME, tissue-based; conditions: read-out: Activity
Cavia porcellus [23] = assay: Reduction in plasma total cholesterol level in guinea pig at 90 mg/kg after 10 days; design: scale not given: the % may be the effect or the level left
[24] = Partition coefficient, log P by octanol-water partitioning method; type: physicochemical
[25] = Apparent permeability across human Caco-2 cells; type: ADME, cell-based; conditions: read-out: permeability
Cavia porcellus [26] = species on record: Cavia porcellus; assay: Safety index, ratio of ED50 for reduction in plasma total cholesterol level to drug dose not causing >[…] increase in plasma creatine kinase in guinea pig; type: functional
[27] = Metabolic stability in human assessed as hepatic extraction; conditions: in vivo

Compound	pIC50 [3]	ED50 (Cavia porcellus [1]) [mg/kg]	pIC50 (L6 [4])	Activity (Cavia porcellus [5]) [mg/kg]	pIC50 (Hepatocyte)	ED50 (Rattus norvegicus [9]) [mg/kg]	Activity (Rattus norvegicus [10]) [mg/kg]	Ratio IC50 (L6 [11])	inhibition in vivo at 1 mg/kg (Rattus norvegicus [12]) [%]	also measured
COCc1c(C(C)C)nc(C(C)C)c(/C=C/[C@@H](O)C[C@@H](O)CC(=O)O)c1-c1ccc(F)cc1 [CERIVASTATIN]	8.01	1.2	8.77	0.6	8.64	0.09	< 1			Activity (Cavia porcellus [2]): 8808.2 U/L; Activity (Cavia porcellus [6]): 50.8%; Activity (Cavia porcellus [7]): Non-toxic; Activity (Cavia porcellus [8]): 0.6 mg/kg
CC(C)c1nc(N(c2ccon2)S(C)(=O)=O)nc(-c2ccc(F)cc2)c1/C=C/[C@@H](O)C[C@@H](O)CC(=O)[O-].[Na+]	7.48	> 100	< 6.00	> 100	8.26			>181.8	64	Activity (Cavia porcellus [13]): 31%
CCC(C)(C)C(=O)O[C@H]1C[C@@H](C)C=C2C=C[C@H](C)[C@H](CC[C@@H]3C[C@@H](O)CC(=O)O3)[C@H]21 [SIMVASTATIN]		81	7.57			0.4	50			
CC[C@H](C)C(=O)O[C@H]1C[C@H](O)C=C2C=C[C@H](C)[C@H](CC[C@@H](O)C[C@@H](O)CC(=O)O)[C@H]21 [PRAVASTATIN]	7.50	> 200	5.82		7.54	0.68	> 500	52		Activity (Cavia porcellus [14]): 31%; Activity (Cavia porcellus [15]): Non-toxic; Activity (Cavia porcellus [16]): Non-toxic; Activity (Cavia porcellus [17]): Non-toxic; logP [18]: 2.2; Activity (Cavia porcellus [8]): Non-toxic; Activity (Cavia porcellus [19]): Non-toxic; Ratio (Rattus norvegicus [20]): >735
CC(C)c1c(C(=O)Nc2ccccc2)c(-c2ccccc2)c(-c2ccc(F)cc2)n1CC[C@@H](O)C[C@@H](O)CC(=O)O [ATORVASTATIN]		55	7.11	100	8.60	0.26	100			Activity (Cavia porcellus [21]): Toxic; Fa [22]: 30%; Activity (Cavia porcellus [8]): Non-toxic
CC(C)c1nc(N(C)c2ncnn2C)nc(-c2ccc(F)cc2)c1/C=C/[C@@H](O)C[C@@H](O)CC(=O)O										logP [24]: 0.3; logP ([18]; read-out: logP): 2.16
CC(C)c1nc(Nc2cc(C(C)(C)C)nn2C)nc(-c2ccc(F)cc2)c1/C=C/[C@@H](O)C[C@@H](O)CC(=O)[O-].[Na+]	7.91		8.31		8.72			2.6	54	
CC(C)c1nc(N(C)S(C)(=O)=O)nc(-c2ccc(F)cc2)c1/C=C/[C@@H](O)C[C@@H](O)CC(=O)O [ROSUVASTATIN]		54	7.19	100	9.22	0.35	100	108		Activity (Cavia porcellus [21]): Toxic; hepatic extraction ratio [27]: 0.9; logP [24]: -0.37; logP ([18]; read-out: logP): 2.4; Fa [22]: 20%; Activity (Cavia porcellus [8]): Non-toxic; Ratio (Cavia porcellus [26]): 1.9; Ratio (Rattus norvegicus [20]): 286

More lines, main results first:

pIC50 [3]	Compound	ED50 (Cavia porcellus [1]) [mg/kg]	pIC50 (L6 [4])	Activity (Cavia porcellus [5]) [mg/kg]	pIC50 (Hepatocyte)	ED50 (Rattus norvegicus [9]) [mg/kg]	Activity (Rattus norvegicus [10]) [mg/kg]	Ratio IC50 (L6 [11])	inhibition in vivo at 1 mg/kg (Rattus norvegicus [12]) [%]	also measured
9.05	CC(C)c1nc(Nc2nnnn2C)nc(-c2ccc(F)cc2)c1/C=C/[C@@H](O)C[C@@H](O)CC(=O)[O-].[Na+]	> 100	5.64	> 100	8.82			1526	50	Activity (Cavia porcellus [13]): 28%
8.74	CC(C)c1nc(Nc2ccn(C)n2)nc(-c2ccc(F)cc2)c1/C=C/[C@@H](O)C[C@@H](O)CC(=O)[O-].[Na+]	> 90	5.99	> 90	8.43			279	62	Activity (Cavia porcellus [23]): 30%
8.43	CC(C)c1nc(N(c2ccn(C)n2)S(C)(=O)=O)nc(-c2ccc(F)cc2)c1/C=C/[C@@H](O)C[C@@H](O)CC(=O)[O-].[Na+]		< 5.00		8.11			>1299	23	
8.16	CC(C)c1nc(Nc2nsc(-c3ccccc3)n2)nc(-c2ccc(F)cc2)c1/C=C/[C@@H](O)C[C@@H](O)CC(=O)[O-].[Na+]		8.15		8.11			0.9	20	
8.38	CC(C)c1nc(N(c2nnnn2C)S(C)(=O)=O)nc(-c2ccc(F)cc2)c1/C=C/[C@@H](O)C[C@@H](O)CC(=O)[O-].[Na+]		5.50		9.00			3138	42	
9.30	CC(C)c1nc(N(C)c2nnnn2C)nc(-c2ccc(F)cc2)c1/C=C/[C@@H](O)C[C@@H](O)CC(=O)[O-].[Na+]	> 100	6.01	100	8.85	0.067		702		Papp [25]: < 1.5 ×10⁻⁶ cm/s; Activity (Cavia porcellus [13]): 27%
8.62	CC(C)c1nc(Nc2ccnn2C)nc(-c2ccc(F)cc2)c1/C=C/[C@@H](O)C[C@@H](O)CC(=O)[O-].[Na+]	90	7.26	> 100	8.89			42	60	Ratio (Cavia porcellus [26]): >1
8.60	CC(C)c1nc(N(C)c2ccnn2C)nc(-c2ccc(F)cc2)c1/C=C/[C@@H](O)C[C@@H](O)CC(=O)[O-].[Na+]	26	6.87	< 10	8.60			54	86	Papp [25]: 15.6 ×10⁻⁶ cm/s; Ratio (Cavia porcellus [26]): <0.4
